The results in this text go back to ChEMBL document CHEMBL3046149, “Synthesis, fungicidal activity, and sterol 14α-demethylase binding interaction of 2-azolyl-3,4-dihydroquinazolines on Penicillium digitatum” (J Agric Food Chem, 2013).

Test [1] has as its system Penicillium digitatum. In words: Fungicidal activity against Penicillium digitatum assessed as inhibition of mycelium measured after 48 hr. The test is classed as functional, organism-based. In a few lines: (§1)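 Poisoned-agar test on P. digitatum. Compounds in DMSO were mixed into molten agar at about 45–50 °C, at 1–50 μg/mL. Blank medium was the control. 5 mm plugs taken from the margins of actively growing mycelial colonies were placed at plate centres. Plates were run in triplicate at 26 °C in darkness. Colony diameter was read at 48 h; inhibition % = (control − treated diameter)/control diameter.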

The subject of test [2] is Penicillium digitatum. In words: Fungicidal activity against Penicillium digitatum assessed as inhibition of mycelium at 1 ug/ml measured after 48 hr. The class given is functional. In a few lines: as §1
For test [3], the system named is Penicillium digitatum. In words: Fungicidal activity against Penicillium digitatum assessed as inhibition of mycelium at 50 ug/ml measured after 48 hr. The class given is functional. In a few lines:
as §1

Test [4] has as its system Penicillium digitatum. In words: Fungicidal activity against Penicillium digitatum assessed as inhibition of mycelium at 10 ug/ml measured after 48 hr. The class given is functional. Summed up:
as §1

The test system of test [5] is Penicillium digitatum. Kind of test: Fungicidal activity against Penicillium digitatum assessed as inhibition of mycelium at 5 ug/ml measured after 48 hr. The class given is functional. In a few lines: as §1
The target in test [6] is T1, P450 sterol 14-alpha-demethylase (Penicillium digitatum, UniProt E3SW77).
T1 sequence (E3SW77 whole entry): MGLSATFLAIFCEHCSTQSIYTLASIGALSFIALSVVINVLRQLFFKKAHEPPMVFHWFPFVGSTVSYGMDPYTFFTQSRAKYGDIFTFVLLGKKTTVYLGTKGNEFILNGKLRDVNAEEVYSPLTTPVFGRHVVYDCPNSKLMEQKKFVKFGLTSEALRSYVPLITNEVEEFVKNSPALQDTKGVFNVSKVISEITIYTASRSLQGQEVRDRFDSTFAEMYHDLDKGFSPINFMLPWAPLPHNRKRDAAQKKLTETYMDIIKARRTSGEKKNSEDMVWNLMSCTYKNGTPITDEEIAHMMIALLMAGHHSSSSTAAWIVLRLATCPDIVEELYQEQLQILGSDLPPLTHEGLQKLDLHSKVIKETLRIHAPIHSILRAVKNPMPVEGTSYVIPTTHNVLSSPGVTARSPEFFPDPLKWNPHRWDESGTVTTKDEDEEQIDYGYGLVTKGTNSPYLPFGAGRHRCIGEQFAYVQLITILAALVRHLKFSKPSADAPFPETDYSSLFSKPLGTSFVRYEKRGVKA
Kind of test: Binding affinity to Penicillium digitatum CYP51. In a few lines:
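Recombinant His-tagged P. digitatum CYP51 from E. coli BL21(DE3), Ni-NTA purified, in 100 mM PBS pH 7.2. Difference spectra at 350−500 nm were recorded 1 min after adding compound at room temperature, with DMSO below 0.5%. Kd came from a Hanes−Woolf plot of [I] versus [I]/ΔA, using Amax from the saturated absorbance shift.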

In test [7] the test system is Penicillium digitatum. Kind of test: Fungicidal activity against Penicillium digitatum assessed as inhibition of mycelium at 25 ug/ml measured after 48 hr. The test is classed as functional. Summed up: as §1
Test [8] deals with Penicillium digitatum. In words: Antifungal activity against Penicillium digitatum assessed as growth inhibition.

pIC50, pKd: −log10 of the molar value. In brackets after ≈: the same amount, converted by molar mass.

Usually IC50 stands for the concentration that inhibits the measured activity by half. As usually defined, the inhibition is the share of the control response that was lost under treatment. Turning to `CC(=O)CC1c2ccccc2N=C(n2ccnc2)N1C(C)C` (configuration not stated), the IC50 in test [1] amounted to 126 µg/mL (≈ 425 µM). The inhibition at 1 µg/mL in test [2] stood at 0%. The inhibition at 50 µg/mL in test [3] came to 28%. For the same compound, the inhibition at 10 µg/mL in test [4] was 15%. Moreover, the inhibition at 5 µg/mL in test [5] was 4%.
As usually defined, the pKd is the Kd on a negative log10 scale, so that one unit is a factor of ten. Higher therefore signals a small Kd. By pIC50 is commonly meant −log10 of the IC50, conventionally taken in molar units. As for `CCCCN1C(n2ccnc2)=Nc2ccccc2C1CC(C)=O` (configuration not stated), in test [6], the pKd is 4.88. The IC50 in test [1] came to 15.6 µg/mL (≈ 50.2 µM). In test [2], the inhibition at 1 µg/mL worked out at 5%. Further, the inhibition at 50 µg/mL in test [3] was found to be 100%. The inhibition at 25 µg/mL in test [7] amounted to 57%. Further, the inhibition at 10 µg/mL in test [4] is 29%. For the same compound, the inhibition at 5 µg/mL in test [5] came to 14%. The pIC50 in test [8] is 4.30.
For the compound `CC(=O)CC1c2ccccc2N=C(n2ccnc2)N1c1ccc(Cl)cc1` (configuration not stated), the pKd in test [6] was 5.54. The IC50 in test [1] worked out at 10.4 µg/mL (≈ 28.5 µM). For the same compound, the inhibition at 1 µg/mL in test [2] was found to be 0%. In test [3], the inhibition at 50 µg/mL stood at 100%. In addition, in test [7], the inhibition at 25 µg/mL amounted to 100%. Besides, the inhibition at 10 µg/mL in test [4] stood at 35%. For the same compound, the inhibition at 5 µg/mL in test [5] is 14%. Further, in test [8], the pIC50 was 4.55.
In the case of `CC(=O)CC1c2ccccc2N=C(n2ccnc2)N1c1ccc(F)cc1` (configuration not stated), the pKd in test [6] was 6.01. The IC50 in test [1] was determined as 4.14 µg/mL (≈ 11.9 µM). The inhibition at 1 µg/mL in test [2] stood at 9%. Further, in test [3], the inhibition at 50 µg/mL amounted to 100%. Also, the inhibition at 25 µg/mL in test [7] is 100%. Further, the inhibition at 10 µg/mL in test [4] was 86%. The inhibition at 5 µg/mL in test [5] was 52%. Besides, in test [8], the pIC50 is 4.93.
For the compound `CC(=O)CC1c2ccccc2N=C(n2ccnc2)N1c1ccccc1` (configuration not stated), the IC50 in test [1] amounted to 5.06 µg/mL (≈ 15.3 µM). In addition, the inhibition at 1 µg/mL in test [2] is 8%. Further, the inhibition at 50 µg/mL in test [3] worked out at 100%. In addition, the inhibition at 10 µg/mL in test [4] turned out to be 61%. The inhibition at 5 µg/mL in test [5] is 29%.
Take `CC(=O)CC1c2cc(Cl)ccc2N=C(n2ccnc2)N1c1ccc(F)cc1` (configuration not stated): the pKd in test [6] is 5.62. Moreover, the IC50 in test [1] is 7.12 µg/mL (≈ 18.6 µM). Also, the inhibition at 1 µg/mL in test [2] came out at 9%. In addition, in test [3], the inhibition at 50 µg/mL was 100%. For the same compound, the inhibition at 25 µg/mL in test [7] was determined as 100%. Further, the inhibition at 10 µg/mL in test [4] came out at 64%. Further, the inhibition at 5 µg/mL in test [5] stood at 21%. For the same compound, the pIC50 in test [8] is 4.73.
On to `CC(=O)CC1c2cc(Cl)ccc2N=C(n2cncn2)N1c1ccccc1` (configuration not stated), for which the IC50 in test [1] is more than 50 µg/mL. In test [3], the inhibition at 50 µg/mL is 8%.
The corresponding values for `CC(=O)CC1c2cc(Cl)ccc2N=C(n2cncn2)N1C(C)C` (configuration not stated) are more than 50 µg/mL and 17%.
Regarding `CC(=O)CC1c2ccccc2N=C(n2cncn2)N1c1ccccc1` (configuration not stated), in test [1], the IC50 is 129 µg/mL (≈ 389 µM). The inhibition at 1 µg/mL in test [2] was 0%. Further, in test [3], the inhibition at 50 µg/mL amounted to 24%. In addition, the inhibition at 10 µg/mL in test [4] is 11%. The inhibition at 5 µg/mL in test [5] was 0%.
Take `CC(=O)CC1c2ccccc2N=C(n2cncn2)N1c1cccc(C)c1` (configuration not stated): the IC50 in test [1] stood at 60.1 µg/mL (≈ 174 µM). In addition, the inhibition at 1 µg/mL in test [2] amounted to 0%. For the same compound, the inhibition at 50 µg/mL in test [3] came out at 44%. Also, the inhibition at 10 µg/mL in test [4] came to 19%. In test [5], the inhibition at 5 µg/mL came out at 12%.
Take `CC(=O)CC1c2ccccc2N=C(n2cncn2)N1c1ccc(Cl)cc1` (configuration not stated): the IC50 in test [1] was more than 50 µg/mL. Besides, the inhibition at 50 µg/mL in test [3] turned out to be 10%.
The corresponding values for `CC(=O)CC1c2ccccc2N=C(n2cncn2)N1c1ccc(F)cc1` (configuration not stated) are more than 50 µg/mL and 14%.
The corresponding values for `CC(=O)CC1c2ccccc2N=C(n2cncn2)N1C(C)C` (configuration not stated) are more than 50 µg/mL and 10%.
Regarding `CC(C)(C)C(=O)CC1c2ccccc2N=C(n2cncn2)N1c1ccccc1` (configuration not stated), the IC50 in test [1] amounted to 90 µg/mL (≈ 241 µM). Also, in test [2], the inhibition at 1 µg/mL was 0%. Further, in test [3], the inhibition at 50 µg/mL amounted to 35%. In addition, in test [4], the inhibition at 10 µg/mL worked out at 15%. Also, the inhibition at 5 µg/mL in test [5] was found to be 8%.
For `Cc1cccc(N2C(n3cncn3)=Nc3ccccc3C2CC(=O)C(C)(C)C)c1` (configuration not stated), the IC50 in test [1] came out at 67.1 µg/mL (≈ 173 µM). In addition, the inhibition at 1 µg/mL in test [2] was 0%. In addition, in test [3], the inhibition at 50 µg/mL turned out to be 40%. Besides, the inhibition at 10 µg/mL in test [4] was 22%. For the same compound, the inhibition at 5 µg/mL in test [5] worked out at 8%.
The corresponding values for `CC(=O)CC1c2cc(Cl)ccc2N=C(n2ccnc2)N1C(C)C` (configuration not stated) are 128 µg/mL (≈ 387 µM), 0%, 30%, 12% and 8%.
Turning to `CC(C)(C)C(=O)C(Oc1ccc(Cl)cc1)n1cncn1` (configuration not stated) [TRIADIMEFON], in test [2], the inhibition at 1 µg/mL came to 0%. Also, in test [3], the inhibition at 50 µg/mL came out at 100%. Besides, in test [7], the inhibition at 25 µg/mL is 100%. For the same compound, in test [4], the inhibition at 10 µg/mL is 60%. Besides, the inhibition at 5 µg/mL in test [5] amounted to 27%.
